Experimental data as given in ChEMBL document CHEMBL4229550, “An antimycobacterial pleuromutilin analogue effective against dormant bacilli” (Bioorg Med Chem, 2018).
In brackets after ≈: the same amount, converted by molar mass. Activity calls are given as the source filed them. The calls are words filed in the database; no cut-off is given here.

Experiments:
Erythrocyte = assay: Hemolytic activity in sheep erythrocytes after 2 hrs; assay type: ADME, cell-based; conditions: Ovis aries
In short: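 Washed heparinized sheep erythrocytes at 3% in buffer pH 7.4 were treated with 2–200 µg/mL for 2 h at 37 °C with gentle shaking. Triton X-100 (0.01–1%) was the positive control and PEG:H2O diluent the negative control. Released hemoglobin was read at OD540 and % hemolysis calculated against both controls.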

[1] = system: Mycobacterium tuberculosis; assay: Antibacterial activity against replicating Mycobacterium tuberculosis H37Rv incubated for 15 days under aerobic condition by MABA; assay type: functional; conditions: 360 h, read-out: MIC100
In short: (§1)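 Mtb H37Rv grown in 7H9/OADC at 37 °C with shaking to OD600 0.5. The 0.5-OD culture is exposed aerobically to serial dilutions for 15 days at 37 °C. Resazurin (0.02% stock) is then added for 4 h at 37 °C with shaking.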

Vero = assay: Cytotoxicity against African green monkey Vero cells assessed as reduction in cell viability after 72 hrs by MTT assay; assay type: cell-based; conditions: Chlorocebus sabaeus
In short: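 Vero cells were grown in complete EMEM with 10% FBS and exposed for 72 h to 0.78–200 µg/mL. The medium was then swapped for phenol-red-free EMEM and MTT was added. Formazan absorbance was read at 570 nm to give IC50.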

Streptococcus pneumoniae [2] = assay: Antibacterial activity against Streptococcus pneumoniae ATCC 6301 incubated for 24 hrs under aerobic condition by MABA; assay type: functional; conditions: ATCC 6301, 24 h, read-out: MIC100
In short: (§2)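 Mid-log cultures at OD 0.5 were exposed to serial dilutions under aerobic conditions at 37 °C for 24 h. Resazurin was then added from a 0.08% stock for 1 h. MIC100 was the lowest concentration where the dye stayed blue (pink means growth). Absorbance was also read at 570 and 600 nm.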

Acinetobacter baumannii [3] = assay: Bactericidal activity against Acinetobacter baumannii ATCC 19606 incubated for 24 hrs under aerobic condition by MABA; assay type: functional; conditions: ATCC 19606 = CIP 70.34 = JCM 6841, 24 h
Bacillus subtilis [4] = assay: Bactericidal activity against Bacillus subtilis ATCC 6051 incubated for 24 hrs under aerobic condition by MABA; assay type: functional; conditions: ATCC 6051, 24 h
Klebsiella pneumoniae [5] = assay: Antibacterial activity against Klebsiella pneumoniae ATCC 12019 incubated for 24 hrs under aerobic condition by MABA; assay type: functional; conditions: ATCC 12019, 24 h, read-out: MIC100; in short: as §2
Staphylococcus aureus [6] = assay: Bactericidal activity against Staphylococcus aureus incubated for 24 hrs under aerobic condition by MABA; assay type: functional
Escherichia coli [7] = assay: Antibacterial activity against Escherichia coli ATCC 10798 incubated for 24 hrs under aerobic condition by MABA; assay type: functional; conditions: ATCC 10798, 24 h, read-out: MIC100; in short: as §2
Staphylococcus aureus [8] = assay: Bactericidal activity against Staphylococcus aureus ATCC 25923 incubated for 24 hrs under aerobic condition by MABA; assay type: functional; conditions: ATCC 25923, 24 h
[9] = system: Mycobacterium tuberculosis; assay: Bactericidal activity against non-replicating Mycobacterium tuberculosis CDC1551 expressing tdTomato infected in mouse J774A.1 cells at 2 times MIC after 48 hrs by UV-Visible spectroscopic method; assay type: functional, organism-based
In short: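 J774A.1 macrophages are seeded at […] cells/well in DMEM and incubated overnight at 37 °C. They are infected with saline-washed Mtb CDC1551-tdTomato (10^6 bacteria, MOI ≈10), and extracellular bacteria are washed off with PBS. Treatment is at 2×MIC, with fluorescence emission read at 581 nm at 24, 48, 72 and 96 h. Survivors are confirmed by serial dilution and plating on 7H11.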

Acinetobacter baumannii [10] = assay: Antibacterial activity against Acinetobacter baumannii ATCC 19606 incubated for 24 hrs under aerobic condition by MABA; assay type: functional; conditions: ATCC 19606 = CIP 70.34 = JCM 6841, 24 h, read-out: MIC100; in short: as §2
[11] = system: Mycolicibacterium smegmatis; assay: Bactericidal activity against Mycobacterium smegmatis ATCC 607 incubated for 48 hrs under aerobic condition by MABA; assay type: functional; conditions: ATCC 607, 48 h
Escherichia coli [12] = assay: Bactericidal activity against Escherichia coli ATCC 10798 incubated for 24 hrs under aerobic condition by MABA; assay type: functional; conditions: ATCC 10798, 24 h
Staphylococcus aureus [13] = assay: Antibacterial activity against Staphylococcus aureus ATCC 25923 incubated for 24 hrs under aerobic condition by MABA; assay type: functional; conditions: ATCC 25923, 24 h, read-out: MIC100; in short: as §2
Staphylococcus aureus [14] = assay: Antibacterial activity against Staphylococcus aureus BAA 44 incubated for 24 hrs under aerobic condition by MABA; assay type: functional; conditions: BAA 44, 24 h, read-out: MIC100; in short: as §2
Bacillus subtilis [15] = assay: Antibacterial activity against Bacillus subtilis ATCC 6051 incubated for 24 hrs under aerobic condition by MABA; assay type: functional; conditions: ATCC 6051, 24 h, read-out: MIC100; in short: as §2
Streptococcus salivarius = assay: Bactericidal activity against Streptococcus salivarius ATCC 6301 incubated for 24 hrs under aerobic condition by MABA; assay type: functional; conditions: ATCC 6301, 24 h
Enterococcus faecalis [16] = assay: Bactericidal activity against Enterococcus faecalis ATCC 19433 incubated for 24 hrs under aerobic condition by MABA; assay type: functional; conditions: ATCC 19433, 24 h
Enterococcus faecalis [17] = assay: Antibacterial activity against Enterococcus faecalis ATCC 349 incubated for 24 hrs under aerobic condition by MABA; assay type: functional; conditions: ATCC 349, 24 h, read-out: MIC100; in short: as §2
Klebsiella pneumoniae [18] = assay: Bactericidal activity against Klebsiella pneumoniae ATCC 12019 incubated for 24 hrs under aerobic condition by MABA; assay type: functional; conditions: ATCC 12019, 24 h
[19] = system: Mycolicibacterium smegmatis; assay: Antibacterial activity against Mycobacterium smegmatis ATCC 607 incubated for 48 hrs under aerobic condition by MABA; assay type: functional; conditions: ATCC 607, 48 h, read-out: MIC100
In short: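 Mid-log culture at OD 0.5 was incubated with serial dilutions aerobically at 37 °C for 48 h. Resazurin was then added from a 0.08% stock for 1 h. MIC100 was the lowest concentration that stayed blue; absorbance was also read at 570/600 nm.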

[20] = system: Mycobacterium tuberculosis; assay: Bactericidal activity against replicating Mycobacterium tuberculosis H37Rv incubated for 15 days under aerobic condition by MABA; assay type: functional; conditions: 360 h; in short: as §1
Streptococcus pneumoniae [21] = assay: Bactericidal activity against Streptococcus pneumoniae ATCC 6301 incubated for 24 hrs under aerobic condition by MABA; assay type: functional; conditions: ATCC 6301, 24 h
Clostridioides difficile = assay: Bactericidal activity against Clostridium difficile ATCC 700057 incubated for 24 hrs […] by MABA; assay type: functional; conditions: ATCC 700057, 24 h
Staphylococcus aureus [22] = assay: Bactericidal activity against Staphylococcus aureus BAA 1683 incubated for 24 hrs under aerobic condition by MABA; assay type: functional; conditions: BAA 1683, 24 h
Enterococcus faecalis [23] = assay: Antibacterial activity against Enterococcus faecalis ATCC 19433 incubated for 24 hrs under aerobic condition by MABA; assay type: functional; conditions: ATCC 19433, 24 h, read-out: MIC100; in short: as §2
Staphylococcus aureus [24] = assay: Bactericidal activity against Staphylococcus aureus BAA 2094 incubated for 24 hrs under aerobic condition by MABA; assay type: functional; conditions: BAA 2094, 24 h
Staphylococcus aureus [25] = assay: Antibacterial activity against Staphylococcus aureus BAA 1683 incubated for 24 hrs under aerobic condition by MABA; assay type: functional; conditions: BAA 1683, 24 h, read-out: MIC100; in short: as §2
Enterococcus faecalis [26] = assay: Bactericidal activity against Enterococcus faecalis ATCC 349 incubated for 24 hrs under aerobic condition by MABA; assay type: functional; conditions: ATCC 349, 24 h
Staphylococcus aureus [27] = assay: Bactericidal activity against Staphylococcus aureus BAA 44 incubated for 24 hrs under aerobic condition by MABA; assay type: functional; conditions: BAA 44, 24 h

CCCCCCCCCCCCC/C=C/C(=O)N[C@H]1[C@H](O[C@H]2O[C@H](CO)[C@@H](O)[C@H](O)[C@H]2NC(C)=O)O[C@H](CC(O)[C@H]2O[C@@H](n3ccc(=O)[nH]c3=O)[C@H](O)[C@@H]2O)[C@H](O)[C@@H]1O (some centres not stated)
IC50 (Erythrocyte): 15 µM | MIC [1]: 12.5 µg/mL (≈ 14.8 µM) | IC50 (Vero): 0.18 µg/mL (≈ 0.213 µM)

CO[C@H]1/C=C/O[C@@]2(C)Oc3c(C)c(O)c4c(O)c(c(/C=N/N5CCN(C)CC5)c(O)c4c3C2=O)NC(=O)/C(C)=C\C=C\[C@H](C)[C@H](O)[C@@H](C)[C@@H](O)[C@@H](C)[C@H](OC(C)=O)[C@@H]1C [RIFAMPIN]
MIC (Streptococcus pneumoniae [2]): 25 µg/mL (≈ 30.4 µM) | MBC (Acinetobacter baumannii [3]): 3.13 µg/mL (≈ 3.8 µM) | MBC (Bacillus subtilis [4]): 0.4 µg/mL (≈ 0.486 µM) | MIC (Klebsiella pneumoniae [5]): 1.56 µg/mL (≈ 1.9 µM) | MBC (Staphylococcus aureus [6]): 0.4 µg/mL (≈ 0.486 µM) | MIC (Escherichia coli [7]): 3.13 µg/mL (≈ 3.8 µM) | MBC (Staphylococcus aureus [8]): > 25 µg/mL | Activity [9]: Active | MIC (Acinetobacter baumannii [10]): 2.35 µg/mL (≈ 2.86 µM) | MBC [11]: > 25 µg/mL | MBC (Escherichia coli [12]): 25 µg/mL (≈ 30.4 µM) | MIC (Staphylococcus aureus [13]): > 25 µg/mL | MIC (Staphylococcus aureus [14]): 6.25 µg/mL (≈ 7.59 µM) | MIC (Bacillus subtilis [15]): 0.3 µg/mL (≈ 0.365 µM) | MBC (Streptococcus salivarius): > 25 µg/mL | MBC (Enterococcus faecalis [16]): 1.56 µg/mL (≈ 1.9 µM) | MIC (Enterococcus faecalis [17]): > 25 µg/mL | MBC (Klebsiella pneumoniae [18]): 3.13 µg/mL (≈ 3.8 µM) | MIC [19]: > 25 µg/mL | MBC [20]: 0.01 µg/mL (≈ 0.0122 µM) | MBC (Streptococcus pneumoniae [21]): > 25 µg/mL | MBC (Clostridioides difficile): 0.78 µg/mL (≈ 0.948 µM) | MBC (Staphylococcus aureus [22]): 0.2 µg/mL (≈ 0.243 µM) | MIC (Enterococcus faecalis [23]): 0.78 µg/mL (≈ 0.948 µM) | MBC (Staphylococcus aureus [24]): 0.2 µg/mL (≈ 0.243 µM) | MIC (Staphylococcus aureus [25]): 0.15 µg/mL (≈ 0.182 µM) | MBC (Enterococcus faecalis [26]): > 25 µg/mL | IC50 (Vero): > 200 µg/mL | MBC (Staphylococcus aureus [27]): 25 µg/mL (≈ 30.4 µM)
